Activity calls are given as the source filed them. No cut-off for these calls is given here.
Assays:
[1] = Metabolic stability in dog microsomes assessed as compound metabolized after 30 mins; type: ADME, Canis lupus familiaris, Microsome; conditions: read-out: Drug metabolism
In short: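 Compound incubated 30 min with liver microsomes from mouse, rat, dog or human. Percent of compound metabolized recorded, as mean (SEM, n).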

[2] = AUC (0 to 24 hrs) in Beagle dog at 100 mg/kg, po; type: ADME, organism-based, Canis lupus familiaris; parameters: time < 24 hr, dose 100 mg/kg, route oral; conditions: in vivo
[3] = Half life in Sprague-Dawley rat at 1 mg/kg, iv; type: ADME, organism-based; conditions: in vivo
[4] = Tmax in Sprague-Dawley rat at 10 mg/kg, po; type: ADME, organism-based; conditions: in vivo
[5] = Drug metabolism in rat hepatocytes assessed as metabolite-A formation; type: ADME, cell-based, Hepatocyte
[6] = Aqueous solubility of the compound at pH 7.4; type: physicochemical
In short: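 Solubility was measured by DMSO/aqueous precipitation at pH 7.4 and reported as the last soluble concentration.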

[7] = biological target: T1, Peroxisome proliferator-activated receptor alpha (Homo sapiens) (UniProt Q07869); assay: Displacement of [3H]-agonist from human PPARalpha expressed in baculovirus infecetd Sf9 cells system up to 30 uM after 10 hrs in presence of DR2 by scintillation proximity assay
T1 sequence (whole entry): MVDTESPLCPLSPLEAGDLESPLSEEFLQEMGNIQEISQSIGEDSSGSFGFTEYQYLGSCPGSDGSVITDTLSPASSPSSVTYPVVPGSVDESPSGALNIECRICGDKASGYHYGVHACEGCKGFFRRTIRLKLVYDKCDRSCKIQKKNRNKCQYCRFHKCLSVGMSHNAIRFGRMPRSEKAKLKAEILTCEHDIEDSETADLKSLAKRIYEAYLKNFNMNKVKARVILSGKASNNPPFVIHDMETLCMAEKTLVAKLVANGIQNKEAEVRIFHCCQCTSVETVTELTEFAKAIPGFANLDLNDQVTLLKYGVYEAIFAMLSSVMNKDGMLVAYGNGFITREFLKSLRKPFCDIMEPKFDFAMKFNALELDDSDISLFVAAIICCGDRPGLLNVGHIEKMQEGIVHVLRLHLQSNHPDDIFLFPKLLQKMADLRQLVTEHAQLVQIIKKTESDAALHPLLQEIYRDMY
In short: (§1)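 PPAR alpha, delta and gamma binding and functional activity were each tested at concentrations up to 30 µM.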

[8] = Cmax in Beagle dog at 100 mg/kg, po; type: ADME, organism-based, Canis lupus familiaris; parameters: dose 100 mg/kg, route oral; conditions: in vivo
[9] = test system: Rattus norvegicus; assay: Antidiabetic activity in po dosed Zucker fa/fa rat assessed as reduction in blood glucose AUC administered daily for 21 days followed by OGTT at 1 hr after compound dosing and measured 60 mins post glucose challenge by oral glucose tolerance test; type: functional
[10] = Tmax in Sprague-Dawley rat at 1 mg/kg, po; type: ADME, organism-based; conditions: in vivo
In short: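 Fasted rats given oral doses of 1 mg/kg. […] Bioavailability is calculated against the 1 mg/kg IV group.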

[11] = Oral bioavailability in Beagle dog at 3 mg/kg; type: ADME, organism-based, Canis lupus familiaris; conditions: in vivo
In short: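 Fasted dogs dosed orally at 3 mg/kg. […] Bioavailability is derived relative to the 1 mg/kg IV dose.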

[12] = AUC (0 to 24 hrs) in Sprague-Dawley rat at 100 mg/kg, po; type: ADME, organism-based; parameters: dose 100 mg/kg, time < 24 hr, route oral; conditions: in vivo
[13] = biological target: Free fatty acid receptor 1 (Rattus norvegicus) (UniProt Q8K3T4); assay: Agonist activity at GPR40 in Sprague-Dawley rat islets assessed as glucose-stimulated insulin secretion levels at 3 uM in presence of 11.2 mM glucose by ELISA (reference value: 6.24 ng/ml)
[14] = AUC (0 to 24 hrs) in Sprague-Dawley rat at 10 mg/kg, po; type: ADME, organism-based; parameters: dose 10 mg/kg, time < 24 hr, route oral; conditions: in vivo
[15] = Clearance in Sprague-Dawley rat at 1 mg/kg, iv; type: ADME, organism-based; conditions: in vivo
[16] = Initial plasma concentration in Sprague-Dawley rat at 1 mg/kg, iv; type: ADME, organism-based
[17] = Intrinsic clearance in human microsomes; type: ADME, Microsome
[18] = biological target: Free fatty acid receptor 1 (Rattus norvegicus, UniProt Q8K3T4); assay: Agonist activity at rat PK-tagged GPR40 expressed in human U2OS cells assessed as EA-tagged beta-arrestin recruitment after 90 mins in presence of 1 % heat inactivated FBS by beta-galactosidase reporter gene assay; type: cell-based
In short: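 β-Arrestin recruitment used rat GPR40 in the presence of 1% FBS. EC50 and % maximal stimulation are reported with SEM and n.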

[19] = AUC (0 to 24 hrs) in Sprague-Dawley rat at 500 mg/kg, po; type: ADME, organism-based; parameters: dose 500 mg/kg, time < 24 hr, route oral; conditions: in vivo
[20] = biological target: T2, Peroxisome proliferator-activated receptor delta (Homo sapiens) (UniProt Q03181); assay: Agonist activity at GAL4-fused human PPARdelta expressed in African green monkey CV1 cells up to 30 uM after 24 hrs by luciferase reporter gene assay; type: cell-based; in short: as §1
T2 sequence (whole entry): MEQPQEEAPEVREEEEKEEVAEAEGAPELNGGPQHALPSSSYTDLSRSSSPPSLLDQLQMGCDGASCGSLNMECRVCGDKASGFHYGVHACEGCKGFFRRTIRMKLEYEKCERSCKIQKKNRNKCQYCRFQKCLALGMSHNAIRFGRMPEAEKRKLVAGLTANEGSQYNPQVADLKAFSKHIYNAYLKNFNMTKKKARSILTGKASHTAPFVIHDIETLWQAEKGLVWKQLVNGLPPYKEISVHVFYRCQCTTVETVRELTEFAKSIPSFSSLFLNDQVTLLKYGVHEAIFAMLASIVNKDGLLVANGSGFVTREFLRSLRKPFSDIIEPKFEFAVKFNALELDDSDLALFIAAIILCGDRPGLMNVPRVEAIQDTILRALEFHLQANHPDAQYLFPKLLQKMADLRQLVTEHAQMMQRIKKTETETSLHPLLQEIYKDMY

[21] = Volume of distribution at steady state in Beagle dog at 1 mg/kg, iv; type: ADME, organism-based, Canis lupus familiaris; conditions: in vivo, read-out: Vdss
[22] = Tmax in Beagle dog at 300 mg/kg, po; type: ADME, organism-based, Canis lupus familiaris; conditions: in vivo
In short: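 Dogs dosed orally at 30, 100 or 300 mg/kg, N = 2 per dose.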

[23] = biological target: Cytochrome P450 3A4 (Homo sapiens, UniProt P08684); assay: Inhibition of human CYP3A4; type: ADME
Cytochrome P450 3A4, sequence (P08684 whole entry): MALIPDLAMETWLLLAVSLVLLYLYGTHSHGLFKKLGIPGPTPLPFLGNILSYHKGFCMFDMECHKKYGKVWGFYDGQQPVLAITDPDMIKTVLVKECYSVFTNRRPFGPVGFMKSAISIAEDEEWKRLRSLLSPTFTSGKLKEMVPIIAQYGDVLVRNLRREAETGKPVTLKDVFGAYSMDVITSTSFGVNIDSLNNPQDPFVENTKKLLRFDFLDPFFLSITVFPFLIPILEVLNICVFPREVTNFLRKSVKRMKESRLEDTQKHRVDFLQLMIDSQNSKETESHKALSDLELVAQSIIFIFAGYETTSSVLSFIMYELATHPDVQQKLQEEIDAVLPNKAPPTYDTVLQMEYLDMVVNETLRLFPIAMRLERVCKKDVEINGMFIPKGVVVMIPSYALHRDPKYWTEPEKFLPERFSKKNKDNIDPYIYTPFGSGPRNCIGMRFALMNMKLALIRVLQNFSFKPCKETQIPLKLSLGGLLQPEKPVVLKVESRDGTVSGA

Free fatty acid receptor 1 (Rattus norvegicus), sequence (Q8K3T4 whole entry): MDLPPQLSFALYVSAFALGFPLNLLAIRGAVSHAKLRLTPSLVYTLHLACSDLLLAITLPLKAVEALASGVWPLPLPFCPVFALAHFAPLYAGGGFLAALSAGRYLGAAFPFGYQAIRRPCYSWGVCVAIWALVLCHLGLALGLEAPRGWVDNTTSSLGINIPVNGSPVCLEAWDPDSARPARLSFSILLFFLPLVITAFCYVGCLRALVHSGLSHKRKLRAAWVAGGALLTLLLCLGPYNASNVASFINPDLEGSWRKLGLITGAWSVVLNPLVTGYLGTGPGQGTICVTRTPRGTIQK
Free fatty acid receptor 1, sequence (Q8K3T4 whole entry): as above

metabolised at 0.5 h [1]: 5%
AUC(0-t) at 24 h [2]: 3320 µg·h/mL
half-life [3]: 3.98 h
Tmax [4]: 4 h
Drug metabolism [5]: Metabolite_Detected
solubility [6]: > 100 µM
Activity [7]: inactive
Cmax [8]: 260 µg/mL
Tmax [10]: 0.25 h
bioavailability [11]: 83%
AUC(0-t) at 24 h [12]: 2870 µg·h/mL
Activity [13]: 20.2 ng/mL
AUC(0-t) at 24 h [14]: 215 µg·h/mL
clearance [15]: 1.32 mL/min/kg
C0 [16]: 4.34 µg/mL
K [17]: < 0.0009 h⁻¹
EC50 [18]: 14 nM
AUC(0-t) at 24 h [19]: 4790 µg·h/mL
Activity [20]: inactive
Vd [21]: 0.27 L/kg
Tmax [22]: 6 h
IC50 [23]: > 60000 nM
SMILES: CC#C[C@@H](CC(=O)O)c1ccc(OCc2ccc3nc(-c4c(C)cccc4C)nn3c2)cc1
ED90 [9]: 5 mg/kg
